# Laboratory results from PubChem BioAssay.
# Active and inactive are the calls of the source.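 The calls were made as follows, unless noted: active = viability at or below 30% in both replicate assays; inconclusive = viability at or below 30% in just one of the two assays; inactive = the rest.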
# Experiments:
# [1] = reducers of endogenous Her2 protein level, primary screen, SKBR3 breast tumor cells, AlphaScreen, ATP viability (AID 461;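 active = Her2 level under about 52% in both replicate screens, with viability over 70% of control, limit read from the data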;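 as to Her2 level: lower value means less Her2 protein in the cells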;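 as to viability: percent of carrier control wells set as 100% viability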); conditions: 18-24 h, measured here: SKBR3 viability, ATP luminescence, at 10 µM
# [2] = molecular target: Receptor tyrosine-protein kinase erbB-2 (Homo sapiens) (UniProt P04626); experiment: as above; conditions: 18-24 h, at 10 µM, stronger effect = lower value
# [3] = SK-BR-3 cell growth inhibitors, pilot screen, 24 h, human (AID 572;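 active = viability at or below 10% of carrier control in both of two separate runs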;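 also: compound exposure lasted between 18 and 24 h rather than exactly 24 h; 100% = carrier-treated control wells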); conditions: SK-BR-3 viability, CellTiter-Glo luminescence, at 10 µM, stronger effect = lower value
# [4] = HUVEC growth inhibition – cell-based, human, primary screen (AID 575); conditions: HUVEC proliferation, CellTiter-Glo luminescence, 72 h; at 10 µM; stronger effect = lower value;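 also: 100% = median of untreated cell wells with 0.1% DMSO on each plate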
# In short: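 Timing: 72 h treatment at 37 °C; material: HUVEC primary cells; technique: CellTiter-Glo luminescence measuring cellular ATP; controls: vehicle and MePR control wells; measure: percent of median DMSO-control luminescence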
# [5] = growth inhibitors of H69AR lung tumor, primary screen, human, duplicate replicates (AID 580;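 active = viability at or under a set limit in both replicates, limit being median viability minus 3 SD, cut at about 48% in these data, passing the limit was not always enough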;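 also: 100% = mean luminescence of untreated wells and 0% = no signal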); conditions: H69AR lung tumor cells viability, ATP luminescence, 72 h; at 10 µM; stronger effect = lower value
# [6] = reversal of MRP1-mediated doxorubicin resistance, pilot screen, H69AR cells, doxorubicin co-treatment (AID 601;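 active = viability loss from added drug above about 55%, and viability with drug at most 40%, in both replicates, limit read from the data, passing the limit was not always enough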); conditions: CellTiter-Glo, 72 h, at 10 µM; for differential viability (reversal): stronger effect = higher value
# [7] = 384-well plate pilot, post-Golgi transport modulator project, inhibition of yeast transport mutant growth (AID 636; in the data active = inhibition above about 31%); conditions: absorbance 615 nm, about 18 h, stronger effect = higher value
# [8] = growth suppression of yeast trafficking mutant, preliminary HTS, modulators of trafficking downstream of Golgi apparatus project, 1536-format plate, OD 615 nm (AID 637; in the data active = inhibition above about 30%); conditions: yeast transport mutant growth, absorbance 615 nm, 18 h; stronger effect = higher value
# [9] = H69AR cells + 2 uM doxorubicin, measured here: viability with 2 uM doxorubicin, stronger effect = lower value
# [10] = H69AR cells, compound alone cytotoxicity
# Receptor tyrosine-protein kinase erbB-2 (Homo sapiens), sequence (P04626 whole entry, looked up): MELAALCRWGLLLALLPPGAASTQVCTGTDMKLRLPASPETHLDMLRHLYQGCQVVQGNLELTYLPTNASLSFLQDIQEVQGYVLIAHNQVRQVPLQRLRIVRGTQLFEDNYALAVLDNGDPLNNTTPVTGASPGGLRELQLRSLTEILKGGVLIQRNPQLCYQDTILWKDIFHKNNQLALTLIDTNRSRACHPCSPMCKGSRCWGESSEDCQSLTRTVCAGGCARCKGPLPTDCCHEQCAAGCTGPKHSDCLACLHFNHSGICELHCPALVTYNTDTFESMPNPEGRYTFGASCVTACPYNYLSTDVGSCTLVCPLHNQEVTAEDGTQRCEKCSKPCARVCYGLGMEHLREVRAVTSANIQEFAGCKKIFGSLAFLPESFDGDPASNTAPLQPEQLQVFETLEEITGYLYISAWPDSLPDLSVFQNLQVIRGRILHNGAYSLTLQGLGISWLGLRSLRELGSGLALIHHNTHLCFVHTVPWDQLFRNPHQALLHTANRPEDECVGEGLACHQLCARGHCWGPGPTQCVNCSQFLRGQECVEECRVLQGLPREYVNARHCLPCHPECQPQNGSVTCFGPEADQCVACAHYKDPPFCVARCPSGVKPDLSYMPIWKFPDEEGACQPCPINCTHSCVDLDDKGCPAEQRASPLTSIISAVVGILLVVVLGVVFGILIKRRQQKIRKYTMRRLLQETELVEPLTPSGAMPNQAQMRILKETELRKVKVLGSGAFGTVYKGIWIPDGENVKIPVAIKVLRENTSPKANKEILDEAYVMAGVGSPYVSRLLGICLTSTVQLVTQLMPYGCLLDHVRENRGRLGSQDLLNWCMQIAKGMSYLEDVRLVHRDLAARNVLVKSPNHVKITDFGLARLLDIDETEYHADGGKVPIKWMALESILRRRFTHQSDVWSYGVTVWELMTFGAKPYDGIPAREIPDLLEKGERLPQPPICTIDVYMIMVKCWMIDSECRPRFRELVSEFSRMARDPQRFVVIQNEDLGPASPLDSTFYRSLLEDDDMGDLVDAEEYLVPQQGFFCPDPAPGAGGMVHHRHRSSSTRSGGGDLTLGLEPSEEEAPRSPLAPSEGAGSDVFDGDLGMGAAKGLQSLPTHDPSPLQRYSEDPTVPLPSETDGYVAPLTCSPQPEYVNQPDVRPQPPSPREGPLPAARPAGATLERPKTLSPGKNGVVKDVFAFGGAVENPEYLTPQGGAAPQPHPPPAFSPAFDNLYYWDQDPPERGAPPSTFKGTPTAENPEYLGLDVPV
SMILES,viability [1],Her2 level [2],viability [3],viability [4],viability [5],differential viability (reversal) ([6]; H69AR cells + 2 uM doxorubicin),"viability [6, 9]","viability [6, 10]",inhibition [7],inhibition [8]
CCOc1ccc(N(CC(=O)NC2CCCC2)S(=O)(=O)c2c(C)[nH]c(=O)[nH]c2=O)cc1,87%,104% (inactive),87% (inactive),96.4% (inactive),101% (inactive),17.2% (inactive),83.4%,101%,0.4% (inactive),-3.28% (inactive)
CCOc1ccccc1N(CC(=O)NC1CCCC1)C(=O)CCCC(=O)Nc1ccccn1,91%,93.5% (inactive),91% (inactive),106% (inactive),112% (inactive),15.3% (inactive),96.3%,112%,-2.16% (inactive),6.03% (inactive)
Cn1c(CCNC(=O)c2ccco2)nc2cc(NC(=O)C3CCCCC3)ccc21,101%,114% (inactive),101% (inactive),78.3% (inactive),84.5% (inactive),2.02% (inactive),82.5%,84.5%,-8.49% (inactive),-1.59% (inactive)
Cn1c(=O)c2c(nc(NCc3ccccc3)n2CCCc2ccccc2)n(C)c1=O,84%,88% (inactive),84% (inactive),69.5% (inactive),83.4% (inactive),-9.82% (inactive),93.2%,83.4%,-0.81% (inactive),-3.11% (inactive)
CC(C)Cn1c(-c2ccc(F)cc2)n[nH]c1=S,114%,98.5% (inactive),114% (inactive),80% (inactive),88.8% (inactive),8.11% (inactive),80.7%,88.8%,-5% (inactive),-1.33% (inactive)
CC1=C(C(N)=O)C(c2cccnc2)n2nc(SCc3ccccc3Cl)nc2N1 (stereo not given),79%,94.5% (inactive),79% (inactive),87.6% (inactive),98.7% (inactive),14.7% (inactive),84%,98.7%,-9.05% (inactive),-3.77% (inactive)
O=C(c1ccco1)N1CCN(S(=O)(=O)c2ccc(C3CCCCC3)cc2)CC1,96%,97.5% (inactive),96% (inactive),99.9% (inactive),85.6% (inactive),0.505% (inactive),85.1%,85.6%,-4.53% (inactive),2.42% (inactive)
CN1CCCC(OC(=O)COc2ccc(Br)cc2)C1 (stereo not given),93.5%,108% (inactive),93.5% (inactive),91.4% (inactive),89.7% (inactive),-2.85% (inactive),92.5%,89.7%,-0.8% (inactive),-1.48% (inactive)
Cc1oc(-c2ccccc2)cc1C(N)=O,103%,78.5% (inactive),103% (inactive),92.3% (inactive),100% (inactive),20% (inactive),80.3%,100%,-0.79% (inactive),-2.9% (inactive)
Cc1c(C(=O)OCC(C)(C)CN(C)C)oc2ccccc12,122%,95% (inactive),122% (inactive),101% (inactive),92.4% (inactive),8.07% (inactive),84.3%,92.4%,-6.8% (inactive),-4.6% (inactive)
O=C(OCC#CCSc1nc2ccccc2s1)c1ccco1,88%,90.5% (inactive),88% (inactive),74.7% (inactive),81.8% (inactive),1.8% (inactive),80%,81.8%,-2.34% (inactive),-10.8% (inactive)
COc1ccc(OCCC(=O)NCc2ccccc2)cc1,103%,105% (inactive),103% (inactive),95.7% (inactive),103% (inactive),19.8% (inactive),83.3%,103%,-3.2% (inactive),2.9% (inactive)
Cc1cc(C(F)F)n2nc(C(=O)Nc3ccc(S(=O)(=O)N4CCCCCC4)cc3)nc2n1,74%,73.5% (inactive),74% (inactive),83.4% (inactive),83.3% (inactive),-1.62% (inactive),84.9%,83.3%,-3.87% (inactive),22.9% (inactive)
CCOC(=O)C1CCCN(C/C(O)=C(\C#N)c2nc(-c3ccc(Cl)cc3)cs2)C1 (stereo not given),78.5%,101% (inactive),78.5% (inactive),71.8% (inactive),84.1% (inactive),-7.97% (inactive),92.1%,84.1%,-6.16% (inactive),-3.17% (inactive)
CCC(=O)Nc1cc2nn(-c3ccccc3)nc2cc1Cl,91%,90.5% (inactive),91% (inactive),55% (inactive),68.2% (inactive),-2.75% (inactive),70.9%,68.2%,-7.57% (inactive),5.9% (inactive)
CCOc1nc(SCCOc2ccccc2)nc(N(C)C)n1,96%,115% (inactive),96% (inactive),72.4% (inactive),107% (inactive),4.17% (inactive),102%,107%,-1.84% (inactive),-3.5% (inactive)
